From ChEMBL document CHEMBL2021907, “Amyrisins A-C, O-prenylated flavonoids from Amyris madrensis” (J Nat Prod, 2012)
Calls of active or inactive are those of the source. The rule behind the calls is not given here.

Columns and labels:
PC-3 [1] = assay: Cytotoxicity against human PC3 cells after 48 hrs by SRB assay; type: functional, cell-based; conditions: PC-3, 48 h
Outline: (§1)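 SRB assay over 48 h, with a concentration range up to 50 μM, in cells pre-plated at set densities. PC-3 cells were grown in RPMI 1640 with 10% FBS and 50 µg/mL gentamicin. DU 145 cells were grown in Richter's IMEM with 10% FBS and 25 µg/mL gentamicin. The IC50 is the 50% growth-inhibition concentration, averaged over two independent triplicate experiments.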

DU-145 = assay: Cytotoxicity against human DU145 cells after 48 hrs by SRB assay; type: functional, cell-based; conditions: DU-145, 48 h; outline: as §1
Homo sapiens = organism: Homo sapiens; assay: Disruption of microtubules in human MDA-MB-435 after 1 hr by immunoblotting technique
PC-3 [2] = assay: Effect on cell cycle distribution in human PC3 cells at 50 uM after 18 hrs by flow cytometry; type: functional, cell-based
PC-3 [3] = assay: Cytotoxicity against human PC3 cells at 50 uM after 48 hrs by SRB assay; type: functional, cell-based; outline: as §1

SMILES	IC50 (PC-3 [1])	IC50 (DU-145)	Activity (Homo sapiens)	Activity (PC-3 [2])	Activity (PC-3 [3])
C=C(C)C(O)COc1ccc(-c2cc(=O)c3c(O)c(OC)c(O)cc3o2)cc1 (stereo unspecified) [AMYRISIN B]	17.5 µM	17.5 µM	inactive		
COc1cc(-c2cc(=O)c3c(O)c(OC)c(O)cc3o2)ccc1OCC=C(C)C [AMYRISIN C]	23 µM	23 µM	inactive	inactive	
O=C1OC[C@@H]2Cc3cc4c(cc3[C@@H](c3ccc5c(c3)OCO5)[C@@H]12)OCO4 [POLYGAMAIN]	0.0706 µM		Active		
COc1c(O)cc2oc(-c3ccc(OCC=C(C)C)cc3)cc(=O)c2c1O			inactive		inactive
